# Measured values from different studies.
# Organism: Staphylococcus epidermidis
Structure (SMILES),read-out,method,strain,time,measurement,result
CCOC(=O)c1c(N)csc1-c1cn(-c2ccccc2)nc1-c1ccc(C)cc1,microbial killing,broth dilution,,,MBC,0.125 µg/mL
O=C(O)CN1C(=O)/C(=C/c2ccc(-c3ccc(N(c4ccccc4)c4ccccc4)cc3)c3ccccc23)NC1=S,microbial growth,broth dilution,ATCC12228,,MIC,> 1000 µg/mL
O=[N+]([O-])c1ccc(-c2nc3cccc(O)c3[nH]2)o1,microbial killing,,,,MBC,1 µg/mL
O=C(O)CN1C(=O)/C(=C/c2ccc(-c3ccc(N(c4ccccc4)c4ccccc4)cc3)c3ccccc23)SC1=S,microbial killing,broth dilution,ATCC12228,,MBC,1000 µg/mL
COc1cccc(OC)c1C(=O)N[C@@H]1C(=O)N2[C@@H]1SC(C)(C)[C@@H]2C(=O)O,microbial growth,broth dilution,12228,,MIC,3.13 µM
CC(C)Oc1c(NC(=O)c2ccc(NC(=O)[C@H](CC(N)=O)NC(=O)c3ccc(NC(=O)c4ccc(C#N)cc4)cc3)cc2)ccc(C(=O)Nc2ccc(C(=O)O)cc2)c1O,microbial growth,,DSM28765,,MIC,≤ 0.03 µg/mL
O=S(=O)(O)c1cc(O)c(N=Nc2ccc3ccccc3c2O)c2ccccc12,microbial growth,broth dilution,,24 h,MIC50,63 µM
O=C(O)c1cn(C2CC2)c2cc(N3CCNCC3)c(F)cc2c1=O,microbial killing,broth dilution,,,MBC,0.5 µg/mL
C/C(=C\c1ccc(C#N)cc1)C(=O)Nc1ccc(C(=O)N[C@@H](CC(N)=O)C(=O)Nc2ccc(C(=O)Nc3ccc(C(=O)Nc4ccc(C(=O)O)cc4)c(O)c3OC(C)C)cc2)cc1,microbial growth,,DSM28765,,MIC,≤ 0.03 µg/mL
O=C1NC(=S)N/C1=C\c1ccc(-c2ccc(N(c3ccccc3)c3ccccc3)cc2)c2ccccc12,microbial growth,broth dilution,ATCC12228,,MIC,> 1000 µg/mL
CC(C)Oc1c(NC(=O)c2ccc(NC(=O)[C@H](CC(N)=O)NC(=O)c3ccc(NC(=O)c4ccc(C#N)cn4)cc3)cc2)ccc(C(=O)Nc2ccc(C(=O)O)cc2)c1O,microbial growth,,DSM28765,,MIC,1 µg/mL
O=C1NC(=S)S/C1=C\c1ccc(-c2ccc(N(c3ccccc3)c3ccccc3)cc2)c2ccccc12,microbial growth,broth dilution,ATCC12228,,MIC,1000 µg/mL
O=C(O)c1cn(C2CC2)c2cc(N3CCNCC3)c(F)cc2c1=O,microbial growth,,DSM28765,,MIC,0.25 µg/mL
O=[N+]([O-])c1ccc2c(N=Nc3c(O)ccc4ccccc34)c(O)cc(S(=O)(=O)O)c2c1,microbial growth,broth dilution,,24 h,MIC50,250 µM
